From PubChem BioAssay
A selection: hits, their analogues and other compounds. The true share with any hit is near 2.1%.
M5 PAM: human M5 muscarinic receptor positive allosteric modulators, primary screen, CHO-K1 cells, Fluo-8 calcium fluorescence | actives 0.3% (n = 360,000) | CHO-K1 hM5, ACh EC20 PAM; 0% = ACh EC20, 100% = ACh EC100 | activation, % at 3 µM | Muscarinic acetylcholine receptor M5 (Homo sapiens), P08912;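 active = activation above the run cutoff, the mean activation of all test compounds plus 3 SD, cut at about 18% in these data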
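Assay system: CHO-K1 hM5 cells. Also added: acetylcholine at EC20 concentration, added after compound. Dosing: 3 µM, single dose. Times: compound preincubation 140 s before EC20 acetylcholine addition. Signal: Fluo-8 calcium fluorescence. Measure: % activation relative to EC20 and EC100 ACh responses. Repeats: singlicate, one well per test compound.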
CHRM5 agonist: human M5 muscarinic receptor agonists, primary screen, CHO-K1 cells, Fluo-8 calcium fluorescence; Muscarinic acetylcholine receptor M5 (Homo sapiens), P08912; CHO-K1 hM5 cells; 0% DMSO wells, 100% maximal acetylcholine response; activation, % at 3 µM; actives 0.19% (n = 360,000); AID 624037, 2012;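 active = activation above the run's mean over test compounds plus 3 SD, cut at about 23% in these data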;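 also: signal is peak over basal fluorescence ratio across the kinetic read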
CHRM1 antagonist: human M1 muscarinic receptor antagonists, primary screen, CHO-K1 cells, Fluo-8 calcium fluorescence, 1536-well | Muscarinic acetylcholine receptor M1 (Homo sapiens), P11229 | CHO-K1 hM1, ACh EC80 antagonist | inhibition, % at 3 µM | actives 1.3% (n = 360,000);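 active = percent inhibition above its own plate's cutoff, namely the mean of that plate's compound wells plus 3 SD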;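 also: peak over basal fluorescence ratio during 140 s after agonist addition; 0% = ACh EC80 plus DMSO and 100% = DMSO alone without agonist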
Target sequence (P11229 whole entry, looked up): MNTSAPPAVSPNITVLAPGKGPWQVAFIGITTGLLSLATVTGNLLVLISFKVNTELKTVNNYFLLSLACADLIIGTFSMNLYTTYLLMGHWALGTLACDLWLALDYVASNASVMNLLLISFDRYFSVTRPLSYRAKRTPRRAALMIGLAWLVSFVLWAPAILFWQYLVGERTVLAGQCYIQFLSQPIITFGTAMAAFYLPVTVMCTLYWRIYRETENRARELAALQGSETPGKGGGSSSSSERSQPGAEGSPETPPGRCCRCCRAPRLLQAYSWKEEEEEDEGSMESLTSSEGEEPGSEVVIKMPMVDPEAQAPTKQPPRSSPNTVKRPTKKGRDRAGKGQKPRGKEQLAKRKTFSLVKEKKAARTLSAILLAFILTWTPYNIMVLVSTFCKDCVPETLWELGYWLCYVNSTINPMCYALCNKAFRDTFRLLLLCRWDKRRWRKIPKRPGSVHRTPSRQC
M1 PAM: human M1 muscarinic receptor positive allosteric modulators, primary screen, CHO-K1 cells, Fluo-8 calcium fluorescence, 1536-well | Muscarinic acetylcholine receptor M1 (Homo sapiens), P11229 | CHO-K1 hM1, ACh EC20; 0% = ACh EC20, 100% = maximal ACh | activation, % at 3 µM | actives 0.088% (n = 360,000); in the data active = activation above about 19%, passing the limit was not always enough
M5 antag: human M5 muscarinic receptor antagonists, primary screen, CHO cells, Fluo-8 calcium fluorescence; inhibition, % at 3 µM; CHO-hM5 cells, ACh EC80; Muscarinic acetylcholine receptor M5 (Homo sapiens), P08912; actives 0.59% (n = 360,000);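 active = inhibition above a per-plate cutoff, the mean of that plate's test compounds plus 3 SD, cut at about 27% in these data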;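 also: 0% = acetylcholine EC80 with DMSO and 100% = DMSO without agonist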
CHRM1 agonist: human M1 muscarinic receptor agonists, primary screen, Fluo-8 calcium fluorescence, CHO-K1 cells, HTS; Muscarinic acetylcholine receptor M1 (Homo sapiens), P11229; CHO-K1 hM1, agonist mode; 0% DMSO, 100% acetylcholine EC100; activation, % at 3 µM; actives 0.33% (n = 360,000);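 active = activation above the run's mean compound activation plus 3 SD, cut at about 16% in these data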;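 also: peak over basal fluorescence ratio within a 140 s kinetic read after compound addition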
* marks the source's active call; other numbers are inactive results; nt = no result given.

SMILES	M5 PAM	CHRM5 agonist	CHRM1 antagonist	M1 PAM	M5 antag	CHRM1 agonist
CCc1sc(C(=O)Nc2ncccc2O)cc1C	-7	-5	-28	25*	-2	5
COc1cc(CN2CCN(CCc3ccccc3)C(CCO)C2)cc(OC)c1 (configuration not stated)	-2	-11	1	-3	11	-7
COc1ccc(S(=O)(=O)N2CCN(C(=O)C3COc4ccccc4O3)CC2)cc1 (configuration not stated)	-15	2	89*	-28	14	-6
COc1ccc(Cn2ccnc2)cc1Br	6	-4	-5	-1	8	-3
Nc1ccc(C(=O)OCC(=O)c2cccc([N+](=O)[O-])c2)cc1	-4	2	12	2	6	-5
CC(=O)C1=C(O)C(=O)N(CCN2CCOCC2)C1c1ccccc1 (configuration not stated)	-6	2	-22	6	8	-1
CC(=O)Nc1ccc(S(=O)(=O)N2CCC3(CC2)CC(=O)c2ccccc2O3)cc1	-8	1	32*	-15	3	-3
CCC(=O)N1CCN(CCN=CC2=C(O)CC(c3cccs3)CC2=O)CC1 (configuration not stated)	1	2	-13	9	-6	-9
COCCNCC(=O)N1c2ccccc2Sc2ccccc21	-33	-21	90*	-29	57*	-9
CC(O)c1nc2ccccc2n1C/C=C/c1ccccc1 (configuration not stated)	1	0	-3	10	-5	-1
CCCC[n+]1ccn(-c2nc3ccccc3nc2[N-]S(=O)(=O)c2ccc(C)cc2)c1	3	0	-7	3	-7	1
COc1ccc(NC(=O)c2cccc(N3C(=O)C4CCC(C)CC4C3=O)c2)c(OC)c1 (configuration not stated)	-6	-1	-2	3	23	-4
CCCCc1ccc(N/C(N)=N/c2nc(C)cc(C)n2)cc1	-30	51*	83*	-28	77*	35*
O=C(Nc1ccccc1SC(=O)c1ccccc1)c1ccccc1	5	20	-3	8	22	0
O=C(c1ccccc1)c1ccc(OCCCN2CCCCC2)cc1	-16	-14	34*	-21	-2	-6
CNC(=S)Nn1cnc2ccccc21	22*	3	-24	21	-15	3
Cc1nc2nc(SCC(=O)NCCCN3CCCCCC3)nn2c(C)c1Cc1ccccc1	-6	-8	77*	-38	8	-12
CCCc1cc(=O)[nH]c(SCC(=O)Nc2cccc3ccccc23)n1	-1	0	-4	5	-12	-3
CN(C(=O)CCN1C(=O)/C(=C/c2ccccc2)SC1=S)C1CCS(=O)(=O)C1 (configuration not stated)	30*	2	8	16	21	1
CC(CN(C)C)CN1c2ccccc2CCc2ccccc21 (configuration not stated)	-19	0	98*	-26	99*	-4
O=C(Nc1ccc(F)cc1)C(NC1CCCCC1)c1ccccc1 (configuration not stated)	-26	-11	60*	-26	5	-8
COc1ccccc1CN1CCC(CNS(=O)(=O)c2cc(-c3onc(C)c3C)ccc2OC)CC1	-14	-9	102*	-42	15	-13
COc1cccc(CNc2nc(NCC3CC3)nc3ccsc23)c1OC	-11	3	35	-27	9	-4
CCOC(=O)Cn1c(=O)oc2cc(S(=O)(=O)Nc3ccc(F)cc3)ccc21	-16	28*	-2	7	14	31*
COc1ccc2[nH]c3c(=O)n(CCN4CCOCC4)cnc3c2c1	4	-1	0	18	4	3
SMILES	M5 PAM	CHRM5 agonist	CHRM1 antagonist	M1 PAM	M5 antag	CHRM1 agonist
Nc1cc([N+](=O)[O-])ccc1Nc1ccc(O)cc1	-13	-4	0	2	32*	-2
Cc1ccc(Cc2c(C)nc3nc(SCC(=O)NCCCN4CCOCC4)nn3c2C)cc1	-2	-15	-5	-3	11	-5
Cc1ccc(-c2csc(N/N=C/c3ccco3)n2)cc1	-7	4	-1	0	9	-4
O=C(O)CC(Cc1ccc(Cl)cc1)C(=O)NCC12CC3CC(CC(C3)C1)C2 (configuration not stated)	-6	-2	31*	-11	7	-6
Cc1ccc(S(=O)(=O)NC2CCCCC2)c2nsnc12	-3	-8	4	-5	-3	-12
O=C(/C=C/c1ccccc1)c1ccc2c(c1)OCO2	0	-4	-4	17	-1	-2
COc1ccccc1N1C(=O)c2ccc(C(=O)Nc3ccccc3O)cc2C1=O	4	7	11	-6	33*	-2
O=[N+]([O-])c1ccc(-c2cnc(SC(c3ccccc3)c3ccccc3)[nH]2)cc1	-18	-6	26*	-15	15	-7
CN(C(=O)c1ccccc1NC(=O)C(F)(F)F)c1ccccc1	-3	1	0	1	2	-6
CN(C(=O)c1ccc2c(c1)SC1=NS(=O)(=O)CCN12)C(c1ccccc1)c1ccccc1	-16	-3	41*	-21	23	-8
O=C(NNS(=O)(=O)c1ccc(Cl)cc1Cl)c1cc2ncc(C(F)(F)F)cc2s1	-11	-4	-12	6	15	-3
O=C(c1ccc(Br)s1)N1CCN(S(=O)(=O)c2ccccc2)CC1	-8	-3	-2	2	13	-4
CCN1CCCC1CNS(=O)(=O)c1cc(Br)cc2c1N(C(=O)C1CC1)CC2 (configuration not stated)	0	-3	2	-1	0	-6
Nc1c(C(=O)O)sc2nc(-c3ccccc3)cc(-c3ccc(F)cc3)c12	21*	6	-15	12	-10	-1
COc1ccc(-n2c(=S)[nH]c3cc(C(=O)N4CCN(c5ccccc5)CC4)ccc3c2=O)c(OC)c1	4	-2	-6	4	6	-3
CC[C@@H](C)[C@@H](C(=O)N1CCN(C(=O)OC(C)(C)C)CC1)n1cc(CCCCNC(=O)OC(C)(C)C)nn1	-39	5	36*	-24	21	-1
